# This excerpt belongs to a sample that is enriched for hits.
# ROMK primary – modulators of human ROMK potassium channel | Tet-inducible ROMK, thallium flux fluorescence; actives lie on both sides | B-score at 10 µM | actives 2% (n = 130,000);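 active means signal ratio slope over the read window, or its plate-corrected B-score, at least 3 SD from the plate mean, either direction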;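 further: B-score of the F/F0 ratio slope over 7 to 12 s after thallium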
# Target sequence (P48048 whole entry, looked up): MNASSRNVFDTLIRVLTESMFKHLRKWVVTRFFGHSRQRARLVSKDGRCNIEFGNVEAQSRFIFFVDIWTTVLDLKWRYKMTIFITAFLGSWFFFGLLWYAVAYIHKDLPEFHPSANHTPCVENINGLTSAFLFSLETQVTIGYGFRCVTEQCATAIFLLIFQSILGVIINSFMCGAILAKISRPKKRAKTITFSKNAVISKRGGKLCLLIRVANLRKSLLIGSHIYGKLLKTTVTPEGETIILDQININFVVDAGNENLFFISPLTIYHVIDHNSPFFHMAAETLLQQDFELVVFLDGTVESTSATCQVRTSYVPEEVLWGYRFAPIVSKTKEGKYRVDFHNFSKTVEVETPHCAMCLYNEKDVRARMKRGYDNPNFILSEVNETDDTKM
# Biofilm kill mix – mixture kills Candida albicans biofilm cells. C. albicans biofilm persisters + clotrimazole, fluorescence viability; primary screen in compound mixtures of four per well. inhibition, % at 7.6 µM. actives 0.02% (n = 120,000). AID 1242;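 active means inhibition above 30.3% in the primary screen of four-compound pools, then above 30% when the compound was retested; inconclusive means passed the primary limit but could not be retested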;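 further: compounds exposed to preformed 24 h biofilms for 48 h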
#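 Probe or stimulus – Clotrimazole 50 µg/mL co-treatment · System – C. albicans biofilms · Schedule – 24 h biofilm formation, then 48 h compound exposure, 37 °C · Evaluation – percent inhibition of biofilm viability · Technique – 2-h Alamar Blue fluorescence, 535/590 nm excitation/emission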
# Pf gametocyte – P. falciparum stage V gametocyte viability inhibition | actives 0.065% (n = 150,000) | inhibition, % at 10.9 µM | P. falciparum stage V gametocytes, ATP luminescence, 24 h | AID 743093;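 active means inhibition above the mean plus 3 SD of compounds within the control limits, set per campaign, cut at about 38% in these data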
# ROMK retest – confirmation of human ROMK potassium channel modulators. AID 1917. normalized thallium flux (F/F0 slope) at 10 µM. shares compounds with ROMK primary. ROMK thallium flux, fluorescence ratio; hits give low values. actives 54% (n = 3,000);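 active means Flux at 10 µM at least 3 SD below or above vehicle control mean in one or both replicates; inconclusive means no clear call, values can overlap the other calls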
# Numbers stand for hits; - = inactive; ? = inconclusive; . = no result given.
SMILES,ROMK primary,Biofilm kill mix,Pf gametocyte,ROMK retest
O=P(c1ccccc1)(c1ccccc1)C(O)c1ccco1 (stereo not drawn),2.2,.,.,-
CCC[C@@H]1CCCO[C@@](C(=O)NCCN2CCOCC2)(C(F)(F)F)C1,.,.,-,.
Cc1cc(C)n(-c2nc(NC(C)(C)C)nc(NC(C)(C)C)n2)n1,.,.,-,.
CCN(CC)C(=O)Cn1cnc2sc(C(=O)N3CCN(Cc4ccc5c(c4)OCO5)CC3)c(C)c2c1=O,-,-,-,.
CN(C)c1ccc(N=C/C=C2/N(C)c3ccccc3C2(C)C)cc1,.,-,-,0.054
CN1CCN(c2ccccc2NC(=O)c2cccc([N+](=O)[O-])c2)CC1,-,-,-,.
Cc1ccc(/C(O)=C/c2nc3cc(C)ccc3oc2=O)cc1,-2.4,-,-,0.048
O=C1ON=C(c2cccc([N+](=O)[O-])c2)/C1=C/c1ccc(O)cc1,-4.56,-,-,0.0648
C=CCNC(=O)C1CC(c2cccc(OC)c2)=NO1 (stereo not drawn),-,.,-,.
COc1cc(C(=O)NC(=S)N(C)Cc2ccccc2)cc(OC)c1OC,-,-,-,.
C[C@H](CO)N1C[C@H](C)[C@@H](CN(C)S(=O)(=O)c2ccccc2)Oc2ccc(NS(=O)(=O)c3cccs3)cc2C1=O,.,.,-,.
NC(=O)c1ccccc1NC(=O)C(c1ccccc1)c1ccccc1,.,.,-,.
CC(C)(C)C(=O)NNC(=O)c1cc(C(C)(C)C)nn1Cc1ccccc1,-,-,-,.
CS/C(=N\S(=O)(=O)c1cccs1)Nc1cccc(Cl)c1C,-,-,.,.
CCOC(=O)/C=c1\s/c(=C\c2ccc3cc(OC)ccc3c2)c(=O)n1CC(=O)NCc1ccc2c(c1)OCO2,-6,-,-,0.046
CC1CCN(C(=O)c2[nH]cnc2C(=O)N2CCN(c3ccccc3)CC2)CC1,.,.,-,.
Cc1cccc(C2(c3cccc(C)c3)CC2C(=O)Nc2ccc([N+](=O)[O-])cc2O)c1 (stereo not drawn),.,-,-,.
CC(C)N(CCc1ccncc1)C(=S)Nc1cccc(Cl)c1,-,-,-,.
COc1cccc(C(C(=O)NC(C)(C)C)N(CCC(C)C)C(=O)CCC(=O)Nc2cc(C)on2)c1OC (stereo not drawn),-,-,-,.
Cc1ccc(/C=C2\C(=O)ON=C2c2ccccc2)o1,-,-,-,.
CCN(CC)CC(=O)Nc1ccc(-c2nc3cc(NC(=O)CN(CC)CC)ccc3o2)cc1,.,.,-,.
C=CC#CC1(O)CC(C)[N+](C)(C)CC1C (stereo not drawn),-,-,.,-
CC(C)(C)NC(=O)C(OC(=O)c1cccs1)c1ccc(C#N)cc1 (stereo not drawn),-,-,-,.
COc1ccccc1N1CCN(c2ccc(-c3ccccc3)nn2)CC1,2.5,.,.,-
CCC(=O)N1CCN(c2ccccc2NC(=O)c2ccc(-c3cccc([N+](=O)[O-])c3)o2)CC1,.,-,-,.
SMILES,ROMK primary,Biofilm kill mix,Pf gametocyte,ROMK retest
Cc1cc(C)c(CN2CCC(CO)(CCOc3ccccc3)CC2)cc1C,-,-,.,.
CC1CCCC(C)N1C(=O)Cn1c(SCC(=O)NCc2ccc3c(c2)OCO3)nc2ccccc21 (stereo not drawn),-3.9,.,.,0.061
Cc1cc(C)c(S(=O)(=O)NC2CC(C)(C)NC(C)(C)C2)cc1Br,.,.,-,.
O=C(NC1CCCCC1)C1CCCN(S(=O)(=O)c2cccc3cccnc23)C1 (stereo not drawn),-,-,-,.
COc1ccc(NS(=O)(=O)c2ccc(N3CCCC3=O)cc2)cn1,2.3,-,-,-
O=C(NCC1CCCO1)C1CCCN(c2ncccn2)C1 (stereo not drawn),.,.,-,-
O=[n+]1c2c(n([O-])c3cc(F)c(N4CCCC4)cc31)CCC2,.,.,-,.
COc1ccc(S(=O)(=O)Nc2cccc(S(=O)(=O)N(C)C)c2)cc1[N+](=O)[O-],.,.,-,.
Cc1ccc2cc(CN(Cc3ccc4c(c3)OCO4)Cc3nnnn3Cc3ccco3)c(=O)[nH]c2c1C,-4.2,.,.,?
N=c1n(CCO)c2ccccc2n1CCOc1ccc(Cl)cc1Cl,.,.,.,0.049
COc1ccccc1NNC(=O)c1cc(C(C)(C)C)nn1Cc1ccccc1,.,-,-,0.066
O=C(CCN1C(=O)c2cccnc2C1=O)NC1CCCCCC1,.,.,-,.
CCc1cccc(NC(=O)CSC2=NS(=O)(=O)c3ccccc32)c1,.,.,.,0.0594
CCCCNC(=O)C1CCN(c2nc(OC)nc(OC)n2)CC1,-,-,-,.
COc1cc2[nH]c(=O)c(C(=O)NCCCN3CCOCC3)c(O)c2cc1OC,-,-,-,.
CCn1c(SCC(=O)Nc2cc(C)on2)nnc1-c1ccco1,-,.,.,.
CC1=NOC(=O)/C1=C\c1ccc(-c2cc(Cl)ccc2Cl)o1,-3.7,.,-,?
CCOc1ccc(S(=O)(=O)N(C)C)cc1-c1nc2c(C(C)(C)C)nn(C)c2c(=O)[nH]1,-,.,.,.
CCN(CC)S(=O)(=O)c1ccc(C(=O)N(c2ccccc2)C2C=CS(=O)(=O)C2)cc1 (stereo not drawn),-,-,-,.
CC(C)(C)c1cc(C(=O)NNc2cccc(Cl)c2)n(Cc2ccccc2)n1,.,-,-,0.057
O=C(c1ccc([N+](=O)[O-])cc1)N(C1=NCCCCS1)c1ccccc1,-,.,-,.
C=CCn1c(SCC(C)=O)nc2scc(-c3ccc(C)o3)c2c1=O,.,.,-,.
COc1cc2nc(CN3CCOCC3)n(CC(=O)NCC(F)(F)F)c(=O)c2cc1OC,-,-,-,.
CCCCCCCCCn1c2c(c(=N)c3c1CCC3)CCC2,.,-,.,0.043
CCOc1ccc(C(c2c(NC(=O)c3ccccc3)sc(C)c2C)N2CCN(CCO)CC2)cc1 (stereo not drawn),-,-,-,.
SMILES,ROMK primary,Biofilm kill mix,Pf gametocyte,ROMK retest
NC(=O)C1=NOC(CNc2ncc(C(F)(F)F)cc2Cl)C1 (stereo not drawn),2.4,.,.,-
CCOC(=O)COc1ccc(Br)cc1/C=C/c1[nH]c(=O)[nH]c(=O)c1[N+](=O)[O-],-2.72,-,-,0.0514
O=C(NC(=S)Nc1cnc2ccccc2c1)c1ccccc1,-,-,-,.
C=CSc1sc(Cl)c(N2CCOCC2)c1[N+](=O)[O-],-,-,-,.
COc1ccc(C2=NO[C@@H]3[C@@H]4C[C@@H]([C@H]5C(=O)N(C)C(=O)[C@@H]45)[C@H]23)c(OC)c1,.,-,-,.
N/C(=N\OC(=O)CCC1CCCC1)c1cccc([N+](=O)[O-])c1,.,-,-,.
CCCN(CCC)CCNC(=O)C1c2ccccc2C(=O)N2CCc3ccccc3C12 (stereo not drawn),-,-,-,.
O=C1CC(/C=C/c2ccccn2)=Nc2ccccc2N1,-,-,-,.
Cc1ccc2cc(CN(CCCN3CCOCC3)C(c3nnnn3Cc3ccco3)C(C)C)c(=O)[nH]c2c1C (stereo not drawn),-,.,-,.
CC1=C(OC(=O)C(C)(C)C)C(C)(C)C(c2ccccc2)OC1=O (stereo not drawn),-,-,-,.

# Compound activity from PubChem BioAssay.
